Results from ChEMBL document CHEMBL5038608, “Design, synthesis, and biological evaluation of novel pyrrolidinone small-molecule Formyl peptide receptor 2 agonists” (Eur J Med Chem, 2021).
Values after ≈ are worked out from the molar mass of the structure shown. Active and inactive are the calls of the source. The rule behind the calls is not given here.

Columns and labels:
[1] = molecular target: T1, N-formyl peptide receptor 2 (Homo sapiens) (UniProt P25090); assay: Agonist activity at FPRL1 (unknown origin) expressed in CHO-K1 cells assessed as stimulation of beta-arrestin recruitment […] incubated for 150 mins by beta-galactosidase based PathHunter assay; type: functional, cell-based
T1 sequence (whole entry): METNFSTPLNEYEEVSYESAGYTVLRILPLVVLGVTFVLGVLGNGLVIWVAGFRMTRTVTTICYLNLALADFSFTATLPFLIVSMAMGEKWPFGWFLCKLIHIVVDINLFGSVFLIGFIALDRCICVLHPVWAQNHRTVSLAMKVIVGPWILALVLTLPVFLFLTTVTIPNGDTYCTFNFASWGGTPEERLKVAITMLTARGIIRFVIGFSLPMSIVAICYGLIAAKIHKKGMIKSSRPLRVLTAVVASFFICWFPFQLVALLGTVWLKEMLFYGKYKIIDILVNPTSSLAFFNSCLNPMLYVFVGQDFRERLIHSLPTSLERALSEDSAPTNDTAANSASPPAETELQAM
In short: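 PathHunter CHO-K1 FPRL1 cells carry complementing β-galactosidase fragments. Plated at 5000/well, held 1 h RT, then overnight at 37 °C. Compounds were half-log serially diluted from 10 mM stocks in PBS. Stimulation 150 min at 37 °C; W-peptide (WKYMVm, 100 nM) was the high control. Detection reagent added for 60 min RT in the dark, with chemiluminescence read-out.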

[2] = molecular target: T2, N-formyl peptide receptor 2 (Homo sapiens, UniProt P25090); assay: Agonist activity at FPRL1 (unknown origin) expressed in CHO-K1 cells assessed as increase in calcium mobilization incubated for 2.5 hrs by cellular based FLIPR assay; type: functional, cell-based
T2 sequence (P25090 whole entry): T1 sequence (whole entry)
In short: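 CHO-K1 cells overexpressing hFPR2, plated at 20,000 cells/well in F-12 with 10% FBS and held overnight at 37 °C. Loaded with FLIPR Calcium 6 dye for 2 h at 37 °C, then 30 min at RT in the dark. Compounds were half-log serially diluted from 10 mM stocks in HBSS/20 mM HEPES. Cytosolic Ca2+ rise read on FLIPR Tetra. WKYMVm served as control.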

[3] = molecular target: T2, N-formyl peptide receptor 2; assay: Agonist activity at FPRL1 (unknown origin) expressed in CHO-K1 cells assessed as stimulation of beta-arrestin recruitment incubated for 150 mins by beta-galactosidase based PathHunter assay; type: functional, cell-based
In short: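 PathHunter CHO-K1 FPRL1 cells expressing β-gal enzyme-fragment complementation, 5000 cells/well, held overnight at 37 °C. Stimulated with half-log serial dilutions of compounds (10 mM stocks in PBS) for 150 min at 37 °C. High control was WKYMVm at 100 nM. Detection reagent added for 60 min at RT in the dark, then chemiluminescence read.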

[4] = molecular target: T1, N-formyl peptide receptor 2 (Homo sapiens); assay: Agonist activity at FPRL1 (unknown origin) expressed in CHO-K1 cells assessed as increase in calcium mobilization […] incubated for 2.5 hrs by cellular based FLIPR assay; type: functional, cell-based
In short: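 CHO-K1 cells overexpressing human FPR2 (PathHunter FPRL1 line), plated at 20,000/well in F-12 with 10% FBS and held 1 h RT, then overnight at 37 °C. Calcium 6 dye loaded 2 h at 37 °C, then 30 min RT in the dark. Compounds were half-log serially diluted from 10 mM stocks in HBSS with 20 mM HEPES. Cytosolic Ca2+ rise read on FLIPR Tetra.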

[5] = Microsomal stability in mouse liver microsomes assessed as half life at 1 uM preincubated for 5 mins followed by NADPH regenerating system addition measured after 30 mins by LC-MS/MS analysis; type: ADME, Microsome; conditions: t1/2, time 35 min
In short: (§1)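 Human or mouse liver microsomes (0.2 mg/mL protein) with compound at 1 µM final, pre-incubated 5 min at 37 °C. Reaction started with NADPH generating solution and agitated at 37 °C, with samples quenched up to 30 min. Centrifuged; supernatant analysed in triplicate by LC-MS.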

[6] = Distribution coefficient, logD of compound at pH 7.4 by shake flask method based LC-MS/MS analysis; type: physicochemical; conditions: octanol/water
In short: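 Shake-flask method: compound diluted from 10 mM DMSO stock into equal volumes of octanol and PBS, final concentration 100 µM. Shaken 12 h, then centrifuged. Both layers analysed in triplicate by LC-MS/MS (MRM, C8 UPLC). LogD = log10 of the octanol/buffer peak-area ratio.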

[7] = Microsomal stability in human liver microsomes assessed as half life at 1 uM preincubated for 5 mins followed by NADPH regenerating system addition measured after 30 mins by LC-MS/MS analysis; type: ADME, Microsome; conditions: t1/2, time 35 min; in short: as §1
[8] = Kinetic solubility of compound in PBS at pH 7.4 by UV-VIS absorption spectrophotometry analysis; type: physicochemical; conditions: for solubility kinetic: PBS, read-out: Kinetic_solubility; for Kinetic_solubility: buffer
In short: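 A 10 mM DMSO stock was diluted into PBS pH 7.4 at a target of 200 µM (final PBS:DMSO 98:2), in triplicate. Agitated 500 rpm for 90 min, then filtered. Filtrate diluted to PBS:DMSO 80:20 and its UV absorbance compared against a 200–6.75 µM standard series to give the concentration remaining in solution.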

[9] = filed as agonist, time 0.067 hrs, in the assay text read “measured for 240 s” for “incubated for 2.5 hrs”

Structure (SMILES) | Emax [1] | EC50 ([2]; cho-k1) | EC50 ([3]; cho-k1) | Emax ([4]; time 2.5 hrs) | half-life at 1 µM [5] | logD ([6]; read-out: logD) | half-life at 1 µM [7] | Emax ([1]; filed as agonist) | EC50 ([2]; read-out: EC50) | EC50 ([3]; read-out: EC50) | solubility kinetic [8] | Emax [4, 9] | logD [6] | Kinetic_solubility [8]
CCc1ccc(C(C)NC(=O)NC2CCN(c3cnn(C)c3)C2=O)cc1 (centres undefined) | inactive | Not Active | Not Active | inactive | – | – | – | – | – | – | – | – | – | –
O=C(Nc1ccc(Br)cc1)NC1CCN(c2cnn(-c3ccccc3)c2)C1=O (centres undefined) | inactive | Not Active | Not Active | inactive | 1.78 h | > 4 | 3.48 h | – | – | – | – | – | – | –
CC(C)(C)OC(=O)N1CC(N2CCC(NC(=O)Nc3ccc(Br)cc3)C2=O)C1 (centres undefined) | – | – | – | – | 1.87 h | > 4 | 1.88 h | 103% | 0.41 µM | 2.35 µM | 222 µM (≈ 101 µg/mL) | 67% | – | –
CC(C)(C)OC(=O)N1CCC(N2CCC(NC(=O)Nc3ccc(Br)cc3)C2=O)CC1 (centres undefined) | – | – | – | – | 0.522 h | 4.6 | 4.17 h | 93% | 0.73 µM | 6.3 µM | 61 µM (≈ 29.4 µg/mL) | 42% | – | –
O=C(Nc1ccc(Br)cc1)NC1CCN(C2CCN(Cc3ccccc3)CC2)C1=O (centres undefined) | – | – | – | – | 1.17 h | 3.5 | 1.87 h | 96% | 0.35 µM | 2.87 µM | 152 µM (≈ 71.7 µg/mL) | 76% | – | –
CC(C)(C)OC(=O)N1CCC[C@H](N2CCC(NC(=O)Nc3ccc(Br)cc3)C2=O)C1 (stereo in doubt; 19) [listing 1 of 2 here] | – | – | – | – | – | – | – | 89% | – | – | – | 71% | – | –
O=C(Nc1ccc(Br)cc1)NC1CCN(C2CCN(c3ncccn3)CC2)C1=O (centres undefined) | – | – | – | – | 0.733 h | 3.9 | 0.95 h | 96% | 0.008 µM | 0.385 µM | – | – | – | –
CC(NC(=O)NC1CCN(c2ccccc2)C1=O)c1ccncc1 (centres undefined) | inactive | Not Active | Not Active | inactive | – | 2 | 6.83 h | – | – | – | – | – | – | –
CC(NC(=O)NC1CC(C)N(c2ccccc2)C1=O)c1ccncc1 (centres undefined) | inactive | Not Active | Not Active | inactive | 2.52 h | 2.8 | 8.42 h | – | – | – | – | – | – | –
O=C(Nc1ccc(Br)cc1)NC1CCN(C2CCN(Cc3ccccc3)C2)C1=O (stereo in doubt; 17) [listing 1 of 2 here] | – | – | – | – | – | – | – | 100% | – | – | – | 128% | – | –
CC(C)(C)OC(=O)N1CCC[C@H](N2CCC(NC(=O)Nc3ccc(Br)cc3)C2=O)C1 (stereo in doubt; 19) [listing 2 of 2 here] | – | – | – | – | – | – | – | – | 0.13 µM | 1.38 µM | 71 µM (≈ 34.2 µg/mL) | – | > 4 | –
CC(C)(C)OC(=O)N1CCC[C@H](N2CCC(NC(=O)Nc3ccc(Br)cc3)C2=O)C1 (stereo in doubt; 20) [listing 1 of 2 here] | – | – | – | – | 0.5 h | 4.1 | – | – | 0.06 µM | 0.55 µM | – | – | – | 54 µM
O=C(Nc1ccc(Br)cc1)NC1CCN(C2CCN(Cc3ccccc3)C2)C1=O (stereo in doubt; 18) [listing 1 of 2 here] | – | – | – | – | 0.6 h | 3 | 0.933 h | – | 0.37 µM | 0.7 µM | 207 µM (≈ 94.7 µg/mL) | – | – | –
O=C(Nc1ccc(Br)cc1)NC1CCN(c2cnn(-c3ccncc3)c2)C1=O (centres undefined) | – | Not Active | – | inactive | – | 4.3 | 11 h | 103% | – | 3.76 µM | 3 µM (≈ 1.32 µg/mL) | – | – | –
N#Cc1ccc(NC(=O)NC2CCN(c3ccccc3F)C2=O)cc1 (centres undefined) | inactive | – | Not Active | – | 2.87 h | 2.7 | 1.42 h | – | 15 µM | – | – | 123% | – | –
CC(C)(C)OC(=O)N1CCC[C@H](N2CCC(NC(=O)Nc3ccc(Br)cc3)C2=O)C1 (stereo in doubt; 20) [listing 2 of 2 here] | – | – | – | – | – | – | – | 86% | – | – | – | 73% | – | –
O=C(Nc1ccc(Br)cc1)NC1CCN(C2CCNCC2)C1=O (centres undefined) | – | – | – | – | – | 0.3 | – | 100% | 0.23 µM | 1.03 µM | 234 µM (≈ 89.2 µg/mL) | 68% | – | –
O=C(Nc1ccc(Br)cc1)NC1CCN(C2CCN(Cc3ccccc3)C2)C1=O (stereo in doubt; 18) [listing 2 of 2 here] | – | – | – | – | – | – | – | 99% | – | – | – | 84% | – | –
O=C(Nc1ccc(Br)cc1)NC1CCN(c2ccc(F)cc2)C1=O (centres undefined) | – | – | – | – | 0.55 h | > 4 | > 6.67 h | – | 1.97 µM | 0.51 µM | – | – | – | –
O=C(Nc1ccc(Br)cc1)NC1CCN(C2CCN(Cc3ccccc3)C2)C1=O (stereo in doubt; 17) [listing 2 of 2 here] | – | – | – | – | – | – | – | – | 2.7 µM | 1.37 µM | – | – | 3.3 | 210 µM
COc1ccc(CNC(=O)NC2CCN(c3ccccc3)C2=O)cc1 (centres undefined) | inactive | Not Active | Not Active | inactive | 5.95 h | 1.99 | 5.48 h | – | – | – | – | – | – | –
Cn1cc(N2CCC(NC(=O)NCc3cc(F)cc(F)c3)C2=O)cn1 (centres undefined) | inactive | Not Active | Not Active | inactive | – | 2.1 | 9.73 h | – | – | – | – | – | – | –
CC1CC(NC(=O)NCc2nccn2C)C(=O)N1c1ccccc1 (centres undefined) | inactive | Not Active | Not Active | inactive | – | 1 | – | – | – | – | – | – | – | –
